# Reference: the M2OR odorant receptor database
# Target: T1, OR1A2 (Homo sapiens) (UniProt Q9Y585)
# T1 sequence (whole entry): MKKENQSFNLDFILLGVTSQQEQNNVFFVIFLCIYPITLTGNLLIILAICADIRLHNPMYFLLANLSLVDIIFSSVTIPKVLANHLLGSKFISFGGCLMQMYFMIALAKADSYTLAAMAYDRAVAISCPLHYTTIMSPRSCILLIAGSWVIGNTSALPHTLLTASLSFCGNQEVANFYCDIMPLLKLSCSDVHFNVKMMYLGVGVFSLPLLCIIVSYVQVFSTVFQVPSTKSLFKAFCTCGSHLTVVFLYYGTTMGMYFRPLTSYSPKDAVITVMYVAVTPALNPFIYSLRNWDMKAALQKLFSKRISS
# Details: stereoisomer not certain
# Procedure, shortened: (§1)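 Transient luciferase assays in mammalian cell lines were common, though methods varied by source. The values come from published papers and their supplementary material, with extra details from the original authors when needed. Responsive refers to a measured signal the original authors judged statistically different from baseline, and non-responsive (inactive) to the remainder.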
# 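Also: active if original authors judged signal statistically different from baseline.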
row,Structure (SMILES),odorant receptor agonist call
1,Cc1c([N+](=O)[O-])c(C)c([N+](=O)[O-])c(C(C)(C)C)c1[N+](=O)[O-],inactive
2,C=CCOC(=O)Cc1ccccc1,inactive
3,CCCCC(Br)C(=O)O (configuration not stated),inactive
4,CC(C=O)Cc1ccc2c(c1)OCO2 (configuration not stated),active
5,CCCCCCC(Br)C(=O)O (configuration not stated),inactive
6,CCCC(Br)C(=O)O (configuration not stated),inactive
7,CCC(Br)C(=O)O (configuration not stated),inactive
8,ClC=CCl,inactive
9,O=C([O-])Cc1ccccc1,inactive

# Target: T2, OR1D2 (Homo sapiens) (UniProt P34982)
# T2 sequence (whole entry): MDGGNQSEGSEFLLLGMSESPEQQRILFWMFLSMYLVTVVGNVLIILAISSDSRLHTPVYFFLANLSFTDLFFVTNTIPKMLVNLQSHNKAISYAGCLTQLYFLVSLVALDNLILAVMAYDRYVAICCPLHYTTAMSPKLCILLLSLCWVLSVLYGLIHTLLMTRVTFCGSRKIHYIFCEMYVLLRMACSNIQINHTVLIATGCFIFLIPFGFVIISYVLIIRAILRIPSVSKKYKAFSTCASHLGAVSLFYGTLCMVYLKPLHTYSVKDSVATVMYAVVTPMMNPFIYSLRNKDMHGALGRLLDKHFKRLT
# Details: stereoisomer not certain
# Procedure, shortened: as §1
row,Structure (SMILES),odorant receptor agonist call
1,O=CC=Cc1ccccc1,inactive
2,C=CCOC(=O)Cc1ccccc1,inactive
3,CC(C=O)Cc1ccc2c(c1)OCO2 (configuration not stated),inactive
4,O=Cc1ccccc1,inactive

# Target: T3, OR1G1 (Homo sapiens) (UniProt P47890)
# T3 sequence (whole entry): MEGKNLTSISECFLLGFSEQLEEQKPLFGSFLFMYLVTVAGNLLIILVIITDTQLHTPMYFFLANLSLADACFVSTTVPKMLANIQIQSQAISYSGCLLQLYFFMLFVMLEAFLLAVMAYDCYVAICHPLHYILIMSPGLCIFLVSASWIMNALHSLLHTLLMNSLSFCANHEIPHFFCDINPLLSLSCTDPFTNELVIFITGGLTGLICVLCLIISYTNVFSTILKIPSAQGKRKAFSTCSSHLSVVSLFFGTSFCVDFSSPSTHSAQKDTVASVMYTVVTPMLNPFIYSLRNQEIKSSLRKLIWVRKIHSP
# Details: stereoisomer not certain
# Procedure, shortened: as §1
row,Structure (SMILES),odorant receptor agonist call
1,Cc1c([N+](=O)[O-])c(C)c([N+](=O)[O-])c(C(C)(C)C)c1[N+](=O)[O-],inactive
2,CC(=O)CCc1ccc2c(c1)OCO2,active
3,C=CCc1ccc2c(c1)OCO2,active
4,C=CCOC(=O)Cc1ccccc1,inactive
5,CC(C=O)Cc1ccc2c(c1)OCO2 (configuration not stated),inactive
6,C=CCc1ccc(OC)cc1,inactive
7,c1ccncc1,active
8,COc1ccc(C=O)cc1,inactive
9,O=Cc1ccccc1,active
